Experimental data: ChEMBL document CHEMBL4765234 (J Med Chem, 2016)
≈ marks a conversion by molar mass, not a printed value. Calls of active or inactive are those of the source. The calls are words filed in the database; no cut-off is given here.

Columns and labels:
[1] = Drug metabolism in dog hepatocytes assessed as glucuronidation by LC-MS/MS analysis; format: ADME, cell-based, Canis lupus familiaris, Hepatocyte
[2] = Drug metabolism in rat hepatocytes assessed as glucuronidation by LC-MS/MS analysis; format: ADME, cell-based, Hepatocyte
[3] = target: T1, Peroxisome proliferator-activated receptor alpha (Homo sapiens) (UniProt Q07869); assay: Agonist activity at human Gal4-fused PPARalpha LBD expressed in African green monkey CV1 cells cotransfected with pRL-SV40 plasmid assessed as maximum efficacy measured after 24 hrs by luciferase reporter gene assay relative to control; format: cell-based; conditions: CV-1
T1 sequence (whole entry): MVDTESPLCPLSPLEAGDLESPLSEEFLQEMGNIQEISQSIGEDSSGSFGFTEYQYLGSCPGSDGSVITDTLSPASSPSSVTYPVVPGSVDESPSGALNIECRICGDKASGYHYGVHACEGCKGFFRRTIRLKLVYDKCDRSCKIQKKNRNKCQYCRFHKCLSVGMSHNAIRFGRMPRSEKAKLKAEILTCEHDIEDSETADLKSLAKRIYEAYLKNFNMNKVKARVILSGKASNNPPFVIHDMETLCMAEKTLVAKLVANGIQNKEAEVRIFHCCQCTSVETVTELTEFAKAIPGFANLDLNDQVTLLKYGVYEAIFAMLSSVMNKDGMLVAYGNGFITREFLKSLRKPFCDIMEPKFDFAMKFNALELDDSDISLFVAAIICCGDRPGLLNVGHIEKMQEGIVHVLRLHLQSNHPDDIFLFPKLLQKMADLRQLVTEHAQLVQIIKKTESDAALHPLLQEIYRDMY
How it was run: (§1)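 CV1 African green monkey kidney cells were cotransfected, in DMEM with 5% charcoal-stripped FBS, with two plasmids: an SV40-driven Gal4 DBD–PPARα or PPARδ LBD hybrid, and a 5×Gal4-element firefly luciferase reporter. Cells were replated at 15000/well for 4 h, then exposed to 0.17 nM–10 μM in half-log steps for 24 h. Luciferase was read, normalized to maximum from 10 μM reference agonist, and fit by a 4-parameter model.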

[4] = Solubility of the compound in FaSSIF; format: physicochemical
[5] = target: RXR alpha/PPAR gamma (Homo sapiens) (UniProt P37231+P19793); assay: Agonist activity at human CMV-fused PPARgamma […]/RXRalpha (unknown origin) expressed in African green monkey CV1 cells transfected with luciferase plasmid assessed as maximum efficacy measured after 24 hrs by luciferase reporter gene assay relative to control; format: cell-based; conditions: CV-1
How it was run: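 CV1 cells were transfected, in DMEM with 5% charcoal-stripped FBS, with CMV-driven full PPARγ and RXRα plus a 2×PPRE TK-promoter luciferase reporter. After overnight growth, cells were replated at 15000/well for 4 h, then treated with 0.17 nM–10 μM in half-log dilutions for 24 h. Lysate luminescence was expressed as % of the maximum from 10 μM reference PPARγ agonist and fit to a 4-parameter logistic.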

[6] = Solubility of the compound in 0.01 N HCl; format: physicochemical
[7] = Clearance in mouse liver microsomes by LC-MS/MS analysis; format: ADME, Microsome
Rattus norvegicus [8] = assay: Hypoglycemic activity in Zucker fatty diabetes mellitus rat model assessed as increase in insulin levels in plasma at 0.03 to 1 mg/kg, po administered for 21 days and measured at 10 to 60 mins post glucose challenge on day 21 by OGTT; format: functional, organism-based; conditions: dose 0.03-1 mg/kg, time 21.0 day
Mus musculus [9] = assay: Hypoglycemic activity in Balb/c mouse assessed as increase in insulin secretion at 0.03 to 3 mg/kg, po administered 60 mins prior to glucose challenge and measured at 3 to 7 mins by IPGTT; format: functional, organism-based; conditions: dose 0.03-3 mg/kg
[10] = target: Voltage-gated inwardly rectifying potassium channel KCNH2 (Homo sapiens, UniProt Q12809); assay: Inhibition of human ERG
Sequence of Voltage-gated inwardly rectifying potassium channel KCNH2 (Q12809 whole entry): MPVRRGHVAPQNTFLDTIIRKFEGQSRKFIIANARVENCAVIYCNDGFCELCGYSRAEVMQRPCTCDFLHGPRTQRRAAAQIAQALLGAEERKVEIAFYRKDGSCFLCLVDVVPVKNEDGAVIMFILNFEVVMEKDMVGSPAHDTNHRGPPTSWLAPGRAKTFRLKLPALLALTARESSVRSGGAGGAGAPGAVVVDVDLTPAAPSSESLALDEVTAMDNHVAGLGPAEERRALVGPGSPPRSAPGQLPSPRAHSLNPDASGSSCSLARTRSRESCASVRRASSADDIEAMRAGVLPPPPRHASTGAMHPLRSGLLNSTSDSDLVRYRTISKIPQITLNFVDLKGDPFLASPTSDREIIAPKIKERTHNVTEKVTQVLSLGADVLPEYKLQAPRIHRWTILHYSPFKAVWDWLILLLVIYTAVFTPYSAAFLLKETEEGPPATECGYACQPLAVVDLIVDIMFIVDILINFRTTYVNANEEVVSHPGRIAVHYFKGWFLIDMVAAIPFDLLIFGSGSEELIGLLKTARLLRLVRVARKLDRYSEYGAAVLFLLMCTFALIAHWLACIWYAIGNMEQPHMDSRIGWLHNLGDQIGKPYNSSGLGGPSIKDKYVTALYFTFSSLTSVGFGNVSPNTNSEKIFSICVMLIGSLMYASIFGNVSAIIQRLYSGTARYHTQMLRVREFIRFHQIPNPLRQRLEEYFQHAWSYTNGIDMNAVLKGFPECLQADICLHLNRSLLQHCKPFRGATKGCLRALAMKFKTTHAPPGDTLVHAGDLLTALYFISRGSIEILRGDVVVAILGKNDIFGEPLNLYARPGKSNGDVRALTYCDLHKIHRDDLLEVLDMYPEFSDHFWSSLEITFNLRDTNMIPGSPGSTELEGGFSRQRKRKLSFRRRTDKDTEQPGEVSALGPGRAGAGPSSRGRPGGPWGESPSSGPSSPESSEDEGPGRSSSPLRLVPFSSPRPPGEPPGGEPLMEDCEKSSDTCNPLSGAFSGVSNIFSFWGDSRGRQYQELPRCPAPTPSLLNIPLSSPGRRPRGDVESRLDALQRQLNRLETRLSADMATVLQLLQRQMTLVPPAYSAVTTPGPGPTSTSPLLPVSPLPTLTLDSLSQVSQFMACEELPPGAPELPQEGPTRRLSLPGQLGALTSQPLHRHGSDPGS

[11] = Lipophilicity, logP of compound; format: physicochemical; conditions: octanol/water
[12] = target: T2, Peroxisome proliferator-activated receptor delta (Homo sapiens, UniProt Q03181); assay: Agonist activity at human Gal4-fused PPARdelta LBD expressed in African green monkey CV1 cells cotransfected with pRL-SV40 plasmid measured after 24 hrs by luciferase reporter gene assay; format: cell-based, CV-1; how it was run: as §1
T2 sequence (Q03181 whole entry): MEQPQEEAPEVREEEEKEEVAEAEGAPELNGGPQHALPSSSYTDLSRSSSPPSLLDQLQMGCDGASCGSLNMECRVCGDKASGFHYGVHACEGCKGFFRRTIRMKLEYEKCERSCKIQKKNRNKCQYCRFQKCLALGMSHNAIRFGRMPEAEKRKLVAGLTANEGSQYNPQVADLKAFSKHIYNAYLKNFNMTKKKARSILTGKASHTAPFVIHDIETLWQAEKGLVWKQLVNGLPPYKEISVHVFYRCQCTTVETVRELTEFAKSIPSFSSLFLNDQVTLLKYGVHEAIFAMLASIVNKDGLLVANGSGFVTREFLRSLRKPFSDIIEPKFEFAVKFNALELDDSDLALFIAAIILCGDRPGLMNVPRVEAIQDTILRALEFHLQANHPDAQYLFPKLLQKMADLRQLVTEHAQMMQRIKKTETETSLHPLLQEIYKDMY

Rattus norvegicus [13] = assay: Hypoglycemic activity in Zucker fatty diabetes mellitus rat model assessed as reduction in blood glucose level administered orally for 21 days and measured at 10 to 60 mins post glucose challenge on day 1 by OGTT; format: functional, organism-based; conditions: dose 0.03-1 mg/kg, time 21.0 day
[14] = target: T3, Peroxisome proliferator-activated receptor alpha (Homo sapiens, UniProt Q07869); assay: Agonist activity at human Gal4-fused PPARalpha LBD expressed in African green monkey CV1 cells cotransfected with pRL-SV40 plasmid measured after 24 hrs by luciferase reporter gene assay; format: cell-based, CV-1; how it was run: as §1
T3 sequence (Q07869 whole entry): T1 sequence (whole entry)

[15] = Metabolic stability in mouse liver microsomes assessed as compound hydrolysis incubated for 30 mins by LC-MS/MS analysis; format: ADME, Microsome; conditions: read-out: Drug degradation
How it was run: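 Incubated 30 min with mouse or human liver microsomes. Stability reported as % metabolized.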

Mus musculus [16] = assay: Hypoglycemic activity in Balb/c mouse assessed as reduction in blood glucose level at 0.03 to 3 mg/kg, po administered 60 mins prior to glucose challenge and measured at 7 to 60 mins by IPGTT; format: functional, organism-based; conditions: dose 0.03-3 mg/kg

In the case of `CC#C[C@@H](CC(=O)O)c1ccc(OCc2ccc(CN3CCC4(C=Cc5ccccc54)CC3)cc2)cc1` [LY2881835], the Drug metabolism [1] is reported as “Metabolite_Detected”, the Drug metabolism [2] is reported as “Metabolite_Detected” and the Emax [3] is reported as 4%. For the same compound, the solubility [4] was 7 µg/mL (≈ 14.2 µM), the Emax [5] was 7% and the solubility [6] was 13 µg/mL (≈ 26.4 µM). The CLH [7] was 0.131 h⁻¹, the Activity (Rattus norvegicus [8]) was “Active” and the Activity (Mus musculus [9]) was “Active”. The IC50 [10] was > 10 µM, the logP [11] was 4.9 and the EC50 [12] was > 10 µM. The Activity (Rattus norvegicus [13]) was “Dose-dependent effect”, the EC50 [14] was > 10 µM and the metabolised at 0.5 h [15] was 79%. For the same compound, the Activity (Mus musculus [16]) was “Active”.

For `CC#C[C@@H](CC(=O)O)c1ccc(OCc2ccc(CN3CCCc4cccc(OC)c43)s2)cc1`, the Drug metabolism [1] was “Metabolite_Detected”, the Drug metabolism [2] was “Metabolite_Detected” and the Emax [3] was 4%. The solubility [4] was 35 µg/mL (≈ 73.6 µM), the Emax [5] was 8% and the solubility [6] was 46 µg/mL (≈ 96.7 µM). The CLH [7] was 0.022 h⁻¹, the Activity (Rattus norvegicus [8]) was “Active” and the Activity (Mus musculus [9]) was “Active”. For the same compound, the IC50 [10] was > 10 µM, the logP [11] was 5.2 and the EC50 [12] was > 10 µM. The Activity (Rattus norvegicus [13]) was “Dose-dependent effect”, the EC50 [14] was > 10 µM and the metabolised at 0.5 h [15] was 38%. For the same compound, the Activity (Mus musculus [16]) was “Active”.

For `CC#C[C@@H](CC(=O)O)c1ccc(OCc2ccc(CN3CCC4(C=Cc5ccccc54)CC3)s2)cc1`, the Drug metabolism [1] was “Metabolite_Detected” and the Drug metabolism [2] was “Metabolite_Detected”.

With `CC#C[C@@H](CC(=O)O)c1ccc(OCc2ccc(CN3CCC4(CCc5ccccc54)CC3)s2)cc1` the Drug metabolism [1] was “Metabolite_Detected”, the Drug metabolism [2] was “Metabolite_Detected” and the Emax [3] was 4%. For the same compound, the solubility [4] was 6 µg/mL (≈ 12 µM), the Emax [5] was 15% and the solubility [6] was 55 µg/mL (≈ 110 µM). The CLH [7] was 0.288 h⁻¹, the Activity (Rattus norvegicus [8]) was “Active” and the Activity (Mus musculus [9]) was “Active”. The IC50 [10] was > 10 µM, the logP [11] was 5 and the EC50 [12] was > 10 µM. The Activity (Rattus norvegicus [13]) was “Dose-dependent effect”, the EC50 [14] was > 10 µM and the metabolised at 0.5 h [15] was 98%. For the same compound, the Activity (Mus musculus [16]) was “Active”.
